Reference: ChEMBL document CHEMBL2062426 (J Med Chem, 2012)
pIC50: −log10 of the molar value.

How the values were obtained:
Neutrophil collagenase = Neutrophil collagenase (Homo sapiens, UniProt P22894); test: Inhibition of MMP8 using (7-methoxycoumarin-4-yl)acetyl-Pro-Leu-Gly-Leu-(3-(2,4-dinitrophenyl)-L-2,3-diaminopropionyl)Ala-Arg-NH2 as substrate incubated for 30 mins prior to substrate addition measured for 10 mins by fluorometry
Method in brief: (§1)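 Activated MMP-8 or MMP-9 (2 nM) was preincubated with inhibitor (10 pM–1 mM) in 50 mM Tris-HCl pH 7.5 with 0.2 M NaCl, 5 mM CaCl2, 20 μM ZnSO4 and 0.05% Brij 35 at 37 °C for 30 min. Fluorogenic substrate (10 μL of 50 μM into 90 μL) was then added. Rates from the first 10 min were plotted against inhibitor concentration, and values are the mean of three experiments.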

[1] = molecular target: Matrix metalloproteinase-9 (Homo sapiens, UniProt P14780); test: Inhibition of MMP9 using (7-methoxycoumarin-4-yl)acetyl-Pro-Leu-Gly-Leu-(3-(2,4-dinitrophenyl)-L-2,3-diaminopropionyl)Ala-Arg-NH2 as substrate incubated for 30 mins prior to substrate addition measured for 10 mins by fluorometry; method in brief: as §1
Chain of Matrix metalloproteinase-9 (P14780 whole entry): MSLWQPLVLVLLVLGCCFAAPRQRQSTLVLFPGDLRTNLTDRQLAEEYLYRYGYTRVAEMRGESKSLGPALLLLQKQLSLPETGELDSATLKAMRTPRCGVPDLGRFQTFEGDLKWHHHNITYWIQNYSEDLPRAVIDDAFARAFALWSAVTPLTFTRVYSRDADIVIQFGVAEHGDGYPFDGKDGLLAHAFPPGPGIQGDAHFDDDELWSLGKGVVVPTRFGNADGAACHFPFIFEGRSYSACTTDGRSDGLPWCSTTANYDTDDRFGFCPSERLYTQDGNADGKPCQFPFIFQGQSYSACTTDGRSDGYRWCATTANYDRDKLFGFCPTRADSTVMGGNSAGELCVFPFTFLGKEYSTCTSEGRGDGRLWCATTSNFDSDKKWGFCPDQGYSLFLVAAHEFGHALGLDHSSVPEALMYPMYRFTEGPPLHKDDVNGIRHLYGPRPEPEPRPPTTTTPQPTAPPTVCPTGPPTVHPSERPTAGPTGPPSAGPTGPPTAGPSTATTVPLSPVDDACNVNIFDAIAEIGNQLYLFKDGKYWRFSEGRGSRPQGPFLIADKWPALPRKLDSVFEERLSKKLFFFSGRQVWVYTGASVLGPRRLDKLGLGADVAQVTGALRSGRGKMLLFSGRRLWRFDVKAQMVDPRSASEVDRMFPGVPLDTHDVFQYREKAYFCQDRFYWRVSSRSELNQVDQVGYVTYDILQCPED

Collagenase 3 = Collagenase 3 (Homo sapiens, UniProt P45452); test: Inhibition of MMP13 using (7-methoxycoumarin-4-yl)acetyl-Pro-Leu-Gly-Leu-(3-(2,4-dinitrophenyl)-L-2,3-diaminopropionyl)Ala-Arg-NH2 as substrate incubated for 30 mins prior to substrate addition measured for 10 mins by fluorometry
[2] = molecular target: 72 kDa type IV collagenase (Homo sapiens, UniProt P08253); test: Inhibition of MMP2 using (7-methoxycoumarin-4-yl)acetyl-Pro-Leu-Gly-Leu-(3-(2,4-dinitrophenyl)-L-2,3-diaminopropionyl)Ala-Arg-NH2 as substrate incubated for 30 mins prior to substrate addition measured for 10 mins by fluorometry
Chain of 72 kDa type IV collagenase (P08253 whole entry): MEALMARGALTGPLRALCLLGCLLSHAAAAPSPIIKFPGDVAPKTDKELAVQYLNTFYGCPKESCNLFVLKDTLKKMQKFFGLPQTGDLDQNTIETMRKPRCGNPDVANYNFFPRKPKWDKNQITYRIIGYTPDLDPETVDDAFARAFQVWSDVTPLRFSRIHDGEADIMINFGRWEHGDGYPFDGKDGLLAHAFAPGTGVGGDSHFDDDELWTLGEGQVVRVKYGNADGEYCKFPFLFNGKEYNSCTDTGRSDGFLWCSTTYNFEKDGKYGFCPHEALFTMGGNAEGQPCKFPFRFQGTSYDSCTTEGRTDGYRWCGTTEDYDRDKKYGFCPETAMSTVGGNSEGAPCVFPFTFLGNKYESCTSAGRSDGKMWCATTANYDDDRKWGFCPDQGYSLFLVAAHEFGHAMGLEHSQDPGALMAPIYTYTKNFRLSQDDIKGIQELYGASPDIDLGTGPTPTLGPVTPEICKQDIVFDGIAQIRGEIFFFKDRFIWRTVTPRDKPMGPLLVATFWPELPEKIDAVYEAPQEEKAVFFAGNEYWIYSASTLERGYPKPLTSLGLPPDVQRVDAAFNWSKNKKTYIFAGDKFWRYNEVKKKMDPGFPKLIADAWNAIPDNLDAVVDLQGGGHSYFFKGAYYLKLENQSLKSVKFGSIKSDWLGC

Chain of Neutrophil collagenase (P22894 whole entry): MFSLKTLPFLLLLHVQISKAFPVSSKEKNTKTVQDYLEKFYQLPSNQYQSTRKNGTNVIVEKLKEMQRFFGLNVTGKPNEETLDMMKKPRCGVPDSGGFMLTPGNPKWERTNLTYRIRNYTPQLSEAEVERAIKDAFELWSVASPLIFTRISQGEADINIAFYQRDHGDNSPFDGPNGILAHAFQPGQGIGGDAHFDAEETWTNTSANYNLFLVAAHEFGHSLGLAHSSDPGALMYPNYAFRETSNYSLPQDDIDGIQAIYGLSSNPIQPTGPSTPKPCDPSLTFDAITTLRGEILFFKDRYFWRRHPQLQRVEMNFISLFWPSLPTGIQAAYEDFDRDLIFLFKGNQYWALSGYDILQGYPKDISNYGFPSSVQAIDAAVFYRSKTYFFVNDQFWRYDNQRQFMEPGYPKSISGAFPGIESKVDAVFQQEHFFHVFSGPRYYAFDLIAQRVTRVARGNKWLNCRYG

pIC50 (Neutrophil collagenase) | pIC50 [1] | pIC50 (Collagenase 3) | pIC50 [2] | SMILES
8.30 | 8.40 | 9.00 | 8.52 | COc1ccc(S(=O)(=O)N(Cc2cn(CCOCCOCCOCCOc3cccnc3F)nn2)[C@@H](C(=O)NO)C(C)C)cc1
9.96 | 9.43 | 10.05 | 9.46 | C#CCOCCOCCOCCOCCOc1ccc(CN([C@@H](C(=O)NO)C(C)C)S(=O)(=O)c2ccc(OC)cc2)cc1
8.52 | 8.52 | 9.00 | 8.40 | COc1ccc(S(=O)(=O)N(Cc2ccc(OCCOCCOCCOCCn3cc(COCCOCCOCCOCCOCCF)nn3)cc2)[C@@H](C(=O)NO)C(C)C)cc1
7.85 | 8.70 | 8.00 | 8.30 | C#CCN([C@@H](C(=O)NO)C(C)C)S(=O)(=O)c1ccc(OC)cc1
9.70 | 9.22 | 8.22 | 8.70 | COc1ccc(S(=O)(=O)N(Cc2ccc(OCCOCCOCCOCCOCc3cn(CCF)nn3)cc2)[C@@H](C(=O)NO)C(C)C)cc1
10.40 | 10.30 | 10.40 | 10.00 | COc1ccc(S(=O)(=O)N(Cc2cn(CCOCCOCCOCCF)nn2)[C@@H](C(=O)NO)C(C)C)cc1
8.30 | 8.30 | 8.40 | 8.40 | COc1ccc(S(=O)(=O)N(Cc2ccc(OCCOCCOCCOCCOCc3cn(CCOCCOCCOCCF)nn3)cc2)[C@@H](C(=O)NO)C(C)C)cc1
9.30 | 9.22 | 9.30 | 9.70 | COc1ccc(S(=O)(=O)N(Cc2cn([C@@H]3O[C@H](CO)[C@@H](O)[C@H](O)[C@H]3F)nn2)[C@@H](C(=O)NO)C(C)C)cc1
